Results taken from publication PMC7442178 (Biochemical engineering journal, 2019).
Residues, ends and D or L forms follow the SMILES beside them. *: point of attachment. AMC = Cc1cc(=O)oc2cc(N*)ccc12; Cbz = O=C(OCc1ccccc1)*

Key:
DUBs in HeLa lysates = experiment: DUB-mediated hydrolysis of peptide reporters in HeLa lysates; type: biochemical; settings: for V/K value (Vmax/Km): HeLa lysates 4 mg/mL, DMSO curves, Michaelis-Menten parameters
Procedure, shortened: (§1)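 Lysates (4 mg/mL protein, by NanoDrop) came from M-PER extraction of PBS-washed HeLa or OPM2 cells, clarified at 14,000 × g. Lysates were pre-treated 1 h with 20 or 50 μM PR-619 or DMSO, in 50 mM HEPES pH 7.4, 150 mM NaCl, 2 mM DTT, 0.02% Tween-20. Released AFC or AMC was read every 30 min for 6 h at 30°C. Rates were calibrated, and Km and vmax came from Michaelis-Menten fits.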

DUBs in OPM2 lysates = experiment: DUB-mediated hydrolysis of peptide reporters in OPM2 lysates; type: biochemical
Procedure, shortened: as §1

[1] = tested on: DUBs in intact OPM2 cells; experiment: Direct visualization of DUB activity in intact OPM2 cells; type: cell-based; settings: 50 μM peptide, 120 minutes, 37°C, DAPI filter
[2] = tested on: DUBs in intact HeLa cells; experiment: Enzyme-substrate kinetics in intact HeLa cells; type: cell-based
intact cells = settings: cited from earlier work
[3] = cited from earlier work

Compound: Ac-RWVRVpGO(FAM)WIRQ-LVLRLRGG-AFC [Peptide 2]
- Effect of DUB inhibition (PR-619) on rate data of the reporter (DUBs in HeLa lysates; HeLa lysates pre-treated 1 h with 0, 20, 50 μM PR-619): did not result in a significant effect

Compound: Ac-RWVRVpGO(FAM)WIRQ-LRGG-AFC [Peptide 1]
- Uninhibited reaction rates in OPM2 lysates, comparison (DUBs in OPM2 lysates; OPM2 lysates 4 mg/mL, no inhibitor, p<10^−4): significantly higher than Peptide 3
- Intracellular fluorescence signal from DUB-mediated hydrolysis [1]: showed an increase in intracellular fluorescence
- Si,max, intracellular saturation concentration (model) ([2]; calculated from a, b, c, d, nintact with Eq. 7, HeLa cells): 1.28 µM
- S0,50, external solution concentration at half-saturation level (model) ([2]; calculated from a, b, c, d, nintact with Eq. 8, HeLa cells): 55.1 µM
- nintact (Hill coefficient) ([2]; intact HeLa cells, Hill model fit): 6.8
- (V/K) intact ([2]; intact HeLa cells, from Hill parameters, unit not given): 1.38*10^−5
- V/K value (Vmax/Km) (DUBs in HeLa lysates): 0.00212 min⁻¹

Compound: Cc1cc(=O)oc2cc(NC(=O)CNC(=O)CNC(=O)[C@H](CCCNC(=N)N)NC(=O)[C@H](CC(C)C)NC(=O)OCc3ccccc3)ccc12 [Peptide 3, Z-Leu-Arg-Gly-Gly-AMC] (Cbz-LRGG-{AMC})
- Intracellular fluorescence signal from DUB-mediated hydrolysis [1]: did not produce a detectable signal
- Reaction rates in intact cells ([2]; intact HeLa cells incubated with varying peptide concentrations for 6 h): not significantly different from zero
- V/K value (Vmax/Km) (DUBs in HeLa lysates): 0.00021 min⁻¹

Compound: N#CSc1cc(SC#N)c(N)nc1N [PR-619]
- Inhibition of DUB activity (residual activity) (DUBs in OPM2 lysates; lysates treated with 50 μM PR-619, pre-treatment 1 h, OPM2 lysates): incomplete inhibition
- Inhibition of DUB activity (residual activity) (DUBs in HeLa lysates; lysates treated with 50 μM PR-619, pre-treatment 1 h, HeLa lysates): incomplete inhibition

Compound: RWVRVpGRWIRQ [RWRWR]
- Incubation time sufficient to deliver the CPP into intact cells (intact cells): 10 min
- Time to penetrate intact cells (intact cells): ≤ 10 min
- half-life in HeLa lysates [3]: 7 h
